Most compounds without a hit are left out; they make up all but 5.3% or so of the library.
CSC inhib: cancer stem cell inhibition. cancer stem cell-like cells viability, luminescence. inhibition, % at 7.5 µM. 1.1% of 300,000 active; in the data active means inhibition above about 75%; inconclusive means no clear call, values can overlap the other calls; tested in HMLE shEcad cells
Mdm2 MdmX PPI: disrupts the human Mdm2-MdmX interaction; O15151+Q00987; SaOS-2 split-luciferase Mdm2/MdmX complementation, luminescence; inhibition, % at 8 µM; 3% of 330,000 active;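 active means inhibition of at least 50% at 8 µM in the primary screen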
Target sequence (O15151 whole entry, looked up): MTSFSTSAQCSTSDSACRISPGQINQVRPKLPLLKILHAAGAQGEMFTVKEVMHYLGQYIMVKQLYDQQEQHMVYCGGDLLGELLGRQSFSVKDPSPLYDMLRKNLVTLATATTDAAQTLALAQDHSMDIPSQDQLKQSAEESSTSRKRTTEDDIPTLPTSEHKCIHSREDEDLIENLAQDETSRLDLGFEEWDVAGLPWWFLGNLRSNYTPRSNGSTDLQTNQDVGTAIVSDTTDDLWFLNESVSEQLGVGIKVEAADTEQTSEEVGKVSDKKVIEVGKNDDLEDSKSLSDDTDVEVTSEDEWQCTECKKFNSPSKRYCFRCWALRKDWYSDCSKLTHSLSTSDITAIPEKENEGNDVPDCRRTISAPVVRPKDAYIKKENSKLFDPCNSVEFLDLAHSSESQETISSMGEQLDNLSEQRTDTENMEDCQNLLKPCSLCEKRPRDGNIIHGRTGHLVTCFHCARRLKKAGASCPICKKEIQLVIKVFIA
Target sequence (Q00987 whole entry, looked up): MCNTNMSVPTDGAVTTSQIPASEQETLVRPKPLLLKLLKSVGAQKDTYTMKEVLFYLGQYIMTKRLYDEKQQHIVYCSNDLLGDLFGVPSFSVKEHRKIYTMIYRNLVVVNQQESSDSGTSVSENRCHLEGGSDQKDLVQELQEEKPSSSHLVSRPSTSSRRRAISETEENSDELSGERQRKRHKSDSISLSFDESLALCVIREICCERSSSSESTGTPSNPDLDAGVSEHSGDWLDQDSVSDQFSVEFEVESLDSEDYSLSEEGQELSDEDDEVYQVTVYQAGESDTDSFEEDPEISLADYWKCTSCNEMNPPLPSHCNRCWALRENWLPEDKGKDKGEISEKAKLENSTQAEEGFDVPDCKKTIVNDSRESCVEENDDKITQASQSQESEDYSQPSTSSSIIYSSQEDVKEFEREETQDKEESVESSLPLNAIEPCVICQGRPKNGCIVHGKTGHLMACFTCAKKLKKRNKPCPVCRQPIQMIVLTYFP
T cruzi inh: blocks replication of Trypanosoma cruzi. inhibition, % (test concentration not listed). AID 1885. T. cruzi beta-gal in NIH3T3, luminescence, 90 h. 1.4% of 300,000 active;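 active means mean inhibition across valid replicates above about 55%, limit read from the data; inconclusive means mean below that limit but half or more replicates reach it; inactive means mean below it, under half of replicates reach it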;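 further: signal also drops with host cell toxicity which is not excluded here; 0% = plate median of DMSO wells and 100% = zero luminescence signal; higher percent means less beta-gal luminescence so fewer parasites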
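System – NIH/3T3 host cells with β-galactosidase reporter T. cruzi · Doses – single 50 nL compound addition per well in DMSO · Reagent – 5000 T. cruzi trypomastigotes/well · Medium – Low-serum DMEM with 2% FBS · Timing – ≥90 h infection period, 3 h prior cell attachment · Evaluation – parasite load inhibition, % · Technique – GalScreen luminescence, 60 min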
NLRP3 yeast inh: blocks the NALP3 inflammasome reconstituted in yeast | inhibition, % at 10 µM | Yeast reconstituted NLRP3/ASC/caspase-1, beta-gal luminescence, 24 h | 0.39% of 330,000 active;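 active means inhibition of 50% or more; inactive means inhibition below 50%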;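 further: plate controls were induced DMSO wells for no effect and uninduced yeast grown without galactose for full effect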
Calb FLC: C. albicans growth modulation with fluconazole; C. albicans CaCi-2 (fluconazole-resistant clinical isolate) + fluconazole, Alamar Blue growth, 48 h; growth inhibition, % (concentration not given with the values); 0.57% of 300,000 active; AID 1979;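 active means growth inhibition above about 58% in most replicates, limit read from the data, passing the limit was not always enough; inconclusive means exactly half the replicates above a set limit; inactive means most replicates below a set limit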;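 further: all wells also contain fluconazole at 8 µg/ml as a sub-toxic cotreatment; 0% = median of DMSO wells and 100% = median of geldanamycin control wells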
Beta apoptosis: blocks beta cell apoptosis; INS-1E cytokine-induced death, ATP luminescence, 48 h; percent of positive-control rescue, neutral wells zero; protection from apoptosis, % (no concentration beside the values); 0.8% of 300,000 active; AID 435005;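 active means Every replicate reaches about 75%, or at least half do and their mean reaches it too, limit read from the data; inconclusive means At least half of replicates reach the limit but their mean does not; inactive means Under half of replicates reach the limit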;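 further: 0% = cytokine-treated negative control wells and 100% = positive control rescue; higher means more ATP so stronger rescue from cytokine killing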
Mdm2-MdmX conf: confirmation of human Mdm2/MdmX interaction inhibitors. shares compounds with Mdm2 MdmX PPI. Mdm2-MdmX binding, luminescent assay. inhibition, % at 8 µM. 55% of 10,000 active. AID 489028; in the data active means inhibition above about 40%
FLuc counter: full-length luciferase inhibition in Mdm2/MdmX counter-screen | shares compounds with Mdm2 MdmX PPI | SaOS-2 full-length luciferase counterscreen, luminescence | inhibition, % at 8 µM | 77% of 6,200 active;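 active means mean inhibition at 8 µM reaching about 37%, which flags the compound as non-specific, limit read from the data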;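 further: p53-null SaOS-2 cells with luciferase driven by a doxycycline-inducible promoter; compound on cells about two nights before reading with doxycycline added after day one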
* marks the source's active call; other numbers are inactive results; ? = inconclusive; . = no result given.

SMILES | CSC inhib | Mdm2 MdmX PPI | T cruzi inh | NLRP3 yeast inh | Calb FLC | Beta apoptosis | Mdm2-MdmX conf | FLuc counter
Cc1cccc(-c2noc(CN(C)C(=O)COc3ccccc3)n2)c1 | -4.0 | 12.1 | 4.8 | 3.8 | -5.2 | -3.4 | . | .
Cc1cc(C(=O)Nc2c(C)n(C)n(-c3ccccc3)c2=O)on1 | -14.9 | -0.6 | -6.7 | -5.1 | -4.0 | . | . | .
Cc1ccc(NS(=O)(=O)c2c(F)cc(F)c(Cl)c2F)cc1S(=O)(=O)N1CCOCC1 | -11.5 | 22.8 | . | -3.7 | . | -1.1 | . | .
COc1ccc(NC(=O)c2cc3c(=O)n(C)c4ccccc4c3n2C)cc1OC | 12.7 | 58.9* | 21.1 | 8.5 | 1.6 | 7.3 | 32.5 | .
O=C(Nc1ccc(F)cc1)c1nn(-c2ccccc2)c(=O)cc1Cl | . | . | 16.9 | . | 78.3 | . | . | .
CN1CCN(S(=O)(=O)c2cccc(S(=O)(=O)c3ccc(Cl)cc3)c2)CC1 | -7.1 | 1.6 | 16.6 | -4.5 | -14.9 | -4.8 | . | .
CC(Sc1nc2ccccc2n1C)C(=O)NC(c1ccccc1)c1ccccc1 (centres undefined) | 0.9 | 18.8 | -1.0 | 0.6 | 59.4 | 5.2 | . | .
Cc1ccccc1C(=O)N1N=C(c2cccc(NS(C)(=O)=O)c2)CC1c1cccs1 (centres undefined) | -6.4 | -17.1 | 14.5 | 6.3 | 7.8 | -2.9 | . | .
O=C(N/N=C/c1cccc([N+](=O)[O-])c1)c1cc(-c2ccc3c(c2)OCO3)n[nH]1 | 10.8 | 52.4* | 15.3 | 9.1 | 5.7 | 49.6 | 31.6 | .
CCCCCCCC(=O)NNC(=O)c1ccc([N+](=O)[O-])cc1 | -4.8 | 23.9 | -11.0 | 20.7 | -11.7 | -6.4 | . | .
O=C(CCn1c(=O)c2ccccc2n(CC(=O)N2CCN(c3ccccc3)CC2)c1=O)NCc1ccco1 | -1.0 | -4.3 | 1.9 | 9.3 | 4.5 | 0.7 | . | .
CCc1ccc(-c2cc(C(=O)N/N=C/c3c[nH]c4ccccc34)[nH]n2)cc1 | ? | 62.3* | -6.7 | -2.6 | 48.6 | 15.4 | 51.0* | 101.3*
COC(=O)C1=C(C(=O)OC)[C@@H]2N(Cc3ccccc3)c3ccccc3[C@@]23C[C@@H](C(=O)OC)N(C(=O)c2ccc(Br)cc2)C3=N1 | -4.2 | 95.6* | 2.6 | -0.3 | 4.1 | -0.1 | 85.7* | 53.3*
C/C(=N\NC(=O)c1cc(C)oc1C)c1ccc(C)c([N+](=O)[O-])c1 | . | 95.8* | . | 15.3 | . | -4.6 | -13.1 | .
COc1cc2nc(SCC(=O)NCc3ccco3)n(Cc3ccc(Cl)cc3)c(=O)c2cc1OC | . | 77.7* | -12.1 | 7.3 | 10.8 | -9.0 | 31.7 | .
O=c1c2cc(NC(=S)NCCN3CCCCCC3)ccc2nc2n1CCCCC2 | 13.3 | 15.4 | 8.1 | 1.4 | -13.1 | -1.7 | . | .
NNC(=O)c1[nH]c2ccc(Cl)cc2c1-c1ccccc1 | 61.4 | 53.1* | -0.3 | 21.6 | 23.1 | . | 20.9 | .
CCOC(=O)N/N=C\c1ccc(-c2cc(Cl)ccc2Cl)o1 | 10.1 | -17.6 | 32.9 | 4.4 | 14.0 | -5.8 | . | .
COc1ccc(-n2c(C)cc(/C=C3\SC(=S)N(Cc4ccco4)C3=O)c2C)cc1 | 30.3 | . | 25.8 | . | -32.2 | -2.0 | . | .
CCN(CC)CCn1c2c(c(SCC(=O)NCc3ccccc3)nc1=O)CCCC2 | -0.7 | 11.3 | 4.8 | 13.8 | -3.0 | -7.6 | . | .
COCCNC(=O)c1cc(-c2ccc(-c3ccccc3)cc2)nc2ccccc12 | 40.7 | 88.3* | 10.9 | 35.9 | 27.6 | 0.0 | 84.0* | 46.0*
Cc1cccc(OCc2n(CC(=O)OC3CC(C)CCC3C(C)C)c3ccccc3[n+]2C)c1 (centres undefined) | 103.4* | 94.5* | 64.5* | 18.4 | 102.1* | 106.3* | 96.3* | 55.8*
COc1ccc(-c2ccc3c(c2)S(=O)(=O)c2cccc(C(=O)NCCOc4ccccc4)c2C3=O)cc1OC | -3.5 | 75.9* | . | 10.3 | . | 11.5 | 27.2 | .
Cc1cc(C)c(NC(=O)Cn2nnc(C(=O)NCc3cccs3)c2N)c(C)c1 | -13.4 | 45.8 | -9.9 | 9.3 | -7.3 | -3.5 | . | .
CCN(c1ccccc1)S(=O)(=O)c1ccc(Cl)c(NC(=O)CNCc2ccccc2OC)c1 | 0.1 | 19.0 | . | 14.6 | . | -3.4 | . | .
SMILES | CSC inhib | Mdm2 MdmX PPI | T cruzi inh | NLRP3 yeast inh | Calb FLC | Beta apoptosis | Mdm2-MdmX conf | FLuc counter
COc1cc(/C=N\NC(=O)c2ccc(-c3ccccc3)cc2)ccc1OCC(N)=O | -4.6 | 50.2* | -9.0 | 3.4 | 10.6 | 4.6 | 30.7 | .
Cc1ccc(C(=O)Nc2scc(-c3ccccc3)c2C(=O)O)o1 | -6.6 | 8.4 | -3.3 | -7.0 | -3.7 | 3.5 | . | .
CCCCN(C)CC(O)Cn1cc(/C=C/C(=O)c2ccc(C)cc2)c2ccccc21 (centres undefined) | 82.4* | 74.3* | ? | 16.2 | 9.7 | 10.0 | 20.1 | .
COC(=O)Cn1cnc2c(nnn2-c2ccc(F)cc2)c1=O | -6.2 | -2.2 | -5.1 | 4.8 | -1.7 | -2.6 | . | .
Cc1ccc(Cl)cc1N1CCN(C(=O)c2noc(C(C)C)c2[N+](=O)[O-])CC1 | 7.6 | 68.4* | -19.1 | -41.3 | -30.2 | -2.9 | 63.8* | 37.3*
CCCc1cc(=O)[nH]c(SCC(=O)c2cc(C)n(CC(F)(F)F)c2C)n1 | -10.3 | 8.2 | -9.2 | 10.1 | 14.4 | 1.7 | . | .
Fc1cccc(F)c1/C=C/c1ccc2ccccc2n1 | 28.1 | -174.0 | 7.0 | 7.6 | -3.6 | 5.8 | . | .
C[C@H](NC(=O)C1CCN(S(=O)(=O)c2ccccc2)CC1)C(=O)NCc1cccc(Cl)c1 | 15.3 | 8.4 | 17.9 | 6.0 | -11.9 | -3.4 | . | .
CCN(C(=O)Nc1cccc(Cl)c1)c1ccccc1 | -18.8 | 10.3 | -2.6 | 10.7 | 32.2 | 1.2 | . | .
Cc1ccccc1CS(=O)(=O)c1ncc(Cl)c(C(=O)Nc2ccc(F)cc2)n1 | 98.3* | 100.0* | -44.4 | 40.8 | 14.7 | 14.9 | 65.4* | 52.1*
CN(C)CCOc1ccc(-c2c(-c3ccsc3)sc3ccccc23)cc1 | 103.8* | 93.4* | . | 47.9 | . | 1.2 | 33.4 | .
CCOC(=O)C(C)/C(C)=N/NC(=O)c1cc2ccccc2cc1O (centres undefined) | 17.4 | 81.8* | -3.3 | 12.9 | 0.0 | ? | 81.2* | 56.1*
CC(C)(C)C(=O)NC(=S)NNC(=O)c1sc2ccccc2c1Cl | . | 74.4* | 42.7 | 31.7 | 88.3* | 66.8 | 51.8* | 37.3*
OC(c1cc(C(F)(F)F)nc2c(Cl)cc(Cl)cc12)C1CCCCN1 (centres undefined) | 41.1 | 68.2* | 38.3 | 24.9 | 1.3 | 35.5 | 42.0* | 48.3*
O=C1N[C@H](C(=O)O)CS1 | 3.3 | -34.6 | -16.4 | 18.7 | -3.5 | . | . | .
